The target in series [1] is BK receptors. Put plainly: Radioligand competition binding assay with [3H]BK in rat brain membranes. As to conditions: pH 6.8, rat brain membranes, 1 nM [3H]BK; for IC50: read-out: IC50, BK receptors, [3H]BK.
Series [2] can be described thus: In vitro stability in rat plasma. In kind it is in vitro ADME. As to conditions: for half-life / remaining at 24 h, 10 mg/mL / remaining at 120 h, 10 mg/mL: rat; for half-life: plasma, t1/2 in rat plasma, 37 °C.
Series [3] is described as follows: In vitro stability in human plasma. In kind it is in vitro ADME. The conditions noted are these: for remaining at 24 h, 10 mg/mL / Intact (%): human plasma; for Intact (%): after a 24 h incubation. The procedure, abridged:
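Test compound stock (50 mg/mL in water) was diluted 5-fold into lithium-heparin human plasma and incubated at 37 °C. Samples were taken at 1, 2, 4, 6, 12 and 24 h, quenched with EtOH and centrifuged. Supernatant was run on C-18 RP-HPLC (10–90% acetonitrile, 40 min). t1/2 = 0.693/b, where b is the slope of ln(fraction parent remaining) versus time. Three independent experiments.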

Series [4] in a line: Rat plasma stability of 1 with or without protease inhibitors. It is filed as in vitro ADME. The conditions noted are these: t1/2, rat plasma, calculated after a 4 h incubation. The procedure, abridged: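 Test compound was added to rat plasma together with one protease inhibitor (60 nM bestatin, 100 µM chymostatin, 1 mM PMSF, 10 µM captopril or 1 mM EDTA), with all five combined, or with none. Incubation was at 37 °C after 5-fold dilution of the stock. Parent remaining was measured by RP-HPLC after EtOH quench. t1/2 was calculated after 4 h incubation as 0.693/slope of ln(fraction remaining) versus time.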

The test system of series [5] is naïve rats. As to conditions: naïve animals, i.th.; cited from earlier work.
The subject of series [6] is SNL rats. The conditions noted are these: nerve-injured animals (L5/L6 SNL), i.th., dose-dependent; cited from earlier work.
The target in series [7] is BK receptors. As to conditions: competition assay using 1 nM [3H]DALKD, cited from earlier work.
In series [8] the test system is naïve rats. Put plainly: von Frey filament and Infra-Red tests in naïve rats. In kind it is in vivo, rat. The procedure, abridged: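 Nonfasted male Sprague-Dawley rats (250–300 g) carried i.th. catheters placed through the atlanto-occipital membrane to lumbar level under ketamine/xylazine (80/12 mg/kg i.p.). Naïve rats received Dyn A-(2–13) with or without test compound (3 nmol/5 µL i.th.). Tests were run every 20 min up to 120 min. Infrared paw withdrawal latency was calibrated to ~20 s on the uninjured paw; von Frey thresholds used the up-down/Dixon method. One-way ANOVA, p ≤ 0.05.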

Series [9] has as its system SNL rats. Put plainly: Hypersensitivity tests in L5/L6 spinal nerve ligation. In kind it is in vivo, rat. The conditions noted are these: i.th. Put shortly:
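L5/L6 spinal nerve-ligated male Sprague-Dawley rats (250–300 g, nonfasted) with lumbar-level i.th. catheters received test compound or vehicle at 3 nmol/5 µL i.th. Tactile paw withdrawal thresholds were measured against baseline and post-SNL values with von Frey filaments (up-down method, Dixon analysis) every 20 min up to 120 min after injection. One-way ANOVA, significance at p ≤ 0.05.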

Setting [10] is: calculated from a 5 day stability test.
Setting [11] is: i.th. co-administration 3 nmol/5 μL with Dyn A-(2–13) 3 nmol.

The text below walks through data of paper PMC5689068 (ACS chemical neuroscience, 2016).

Where two headings read alike, the source gives them in different places. Where a SMILES comes first, the peptide text is derived from it. [ ]: non-standard residue; d: D form. Nle = CCCC[C@H](N)C(=O)O

By IC50 is commonly meant the point on the concentration scale where inhibition reaches its midpoint. Usually half-life stands for the time in which the quantity being followed falls by half. The amount remaining is what is left of the initial amount, in per cent. Low readings indicate a greater loss, high ones greater stability.

On to `CC[C@H](C)[C@H](NC(=O)[C@H](CCCNC(=N)N)NC(=O)[C@H](CC(C)C)NC(=O)[C@@H](N)Cc1ccccc1)C(=O)N[C@@H](CCCNC(=N)N)C(=O)N1CCC[C@H]1C(=O)N[C@@H](CCCCN)C(=O)O` [compound 1, H-Phe-Leu-Arg-Ile-Arg-Pro-Lys-OH], for which the “log[IC50], BK receptors, [3H]BK” value at BK receptors [1] is on record as −6.83 ± 0.09. Besides, the half-maximal inhibitory concentration (IC50) on BK receptors [1] is 150 nM. Besides, the “time to complete degradation” value in [2] (rat plasma incubation) was at most 4 h. Also, the half-life was below 1 h in [2] (24 h study); 2.4 h in [3] (human, plasma); 0.8 h in series [4] (60 nM bestatin); 0.8 h in series [4] (1 mM EDTA); 0.8 h in series [4] (1 mM PMSF). Further, the fraction remaining at 24 h, 10 mg/mL in series [2] (rat plasma) and in [3] (human) was 0% each time. This molecule gave a time to degradation in [3] (human plasma incubation) of at most 4 h. Moreover, in the series with naïve rats [5], the “Dyn A-induced hyperalgesia and motor impairments” value was “block Dyn A-induced hyperalgesia and motor impairments”. In addition, the “thermal hyperalgesia and mechanical hypersensitivity” value in the series with SNL rats [6] was “reverse thermal hyperalgesia and mechanical hypersensitivity”.

Molecule `CCCC[C@H](NC(=O)[C@H](CCCNC(=N)N)NC(=O)[C@H](CCCC)NC(=O)[C@@H](N)Cc1ccccc1)C(=O)N[C@@H](CCCNC(=N)N)C(=O)N1CCC[C@H]1C(=O)N[C@@H](CCCNC(=N)N)C(=O)O` [compound 4, H-Phe-Nle-Arg-Nle-Arg-Pro-Arg-OH] (H-F[Nle]R[Nle]RPR-OH) showed a half-life in [2] (24 h study) of 1.2 h. Also, in series [2] (rat plasma), the share remaining at 24 h, 10 mg/mL was 0%. The “log[IC50], BK receptors” value on BK receptors [7] is on record as −7.06 ± 0.10. Moreover, the IC50 at BK receptors [7] (read-out: IC50, BK receptors) was 86 nM.

Molecule `CCCC[C@H](NC(=O)[C@H](Cc1ccccc1)NC(C)=O)C(=O)N[C@@H](CCCNC(=N)N)C(=O)N[C@@H](CCCC)C(=O)N[C@@H](CCCNC(=N)N)C(=O)N1CCC[C@H]1C(=O)N[C@@H](CCCNC(=N)N)C(=O)O` [compound 5, Ac-Phe-Nle-Arg-Nle-Arg-Pro-Arg-OH] (Ac-F[Nle]R[Nle]RPR-OH) gave a half-life in series [2] (24 h study) of 3.4 h. In series [2] (rat plasma), this molecule gave a share remaining at 24 h, 10 mg/mL of 0%.

As to `CC[C@H](C)[C@H](NC(=O)[C@H](CCCNC(=N)N)NC(=O)[C@H](CC(C)C)NC(=O)[C@@H](N)Cc1ccccc1)C(=O)N[C@@H](CCCNC(=N)N)C(=O)N1CCC[C@H]1C(=O)N[C@H](CCCCN)C(=O)O` [compound 11, H-Phe-Leu-Arg-Ile-Arg-Pro-D-Lys-OH], at BK receptors [1], the “log[IC50], BK receptors, [3H]BK” value is −6.03 ± 0.14 and the concentration for half-maximal inhibition (IC50) was found to be 830 nM. In series [2] (rat plasma), this molecule yielded a fraction remaining at 24 h, 10 mg/mL of 0%.

For the molecule `CC[C@@H](C)[C@@H](NC(=O)[C@H](CCCNC(=N)N)NC(=O)[C@H](CC(C)C)NC(=O)[C@@H](N)Cc1ccccc1)C(=O)N[C@@H](CCCNC(=N)N)C(=O)N1CCC[C@H]1C(=O)N[C@@H](CCCCN)C(=O)O` [compound 14, H-Phe-Leu-Arg-D-Ile-Arg-Pro-Lys-OH], the IC50 at BK receptors [1] was above 10000 nM. Also, the half-life in [2] (24 h study) was 3.3 h. The same molecule gave a fraction remaining at 24 h, 10 mg/mL in series [2] (rat plasma) of 0%.

With `CC[C@H](C)[C@H](NC(=O)[C@@H](CCCNC(=N)N)NC(=O)[C@H](CC(C)C)NC(=O)[C@@H](N)Cc1ccccc1)C(=O)N[C@@H](CCCNC(=N)N)C(=O)N1CCC[C@H]1C(=O)N[C@@H](CCCCN)C(=O)O` [compound 15, H-Phe-Leu-D-Arg-Ile-Arg-Pro-Lys-OH], at BK receptors [1], the “log[IC50], BK receptors, [3H]BK” value was −6.51 ± 0.19 and the IC50 came to 310 nM. This molecule showed a half-life in [2] (24 h study) of 31 h. This molecule showed an amount remaining at 24 h, 10 mg/mL in [2] (rat plasma) of 62 ± 25%.

As to `CC[C@H](C)[C@H](NC(=O)[C@H](CCCNC(=N)N)NC(=O)[C@@H](CC(C)C)NC(=O)[C@@H](N)Cc1ccccc1)C(=O)N[C@@H](CCCNC(=N)N)C(=O)N1CCC[C@H]1C(=O)N[C@@H](CCCCN)C(=O)O` [compound 16, H-Phe-D-Leu-Arg-Ile-Arg-Pro-Lys-OH], at BK receptors [1], the “log[IC50], BK receptors, [3H]BK” value is −6.90 ± 0.23 and the concentration for half-maximal inhibition (IC50) is 130 nM. In [2], the “increase in stability in plasma compared to that of 1” value is given as 229 fold. The “Intact (%)” value in series [2] (rat plasma, after a 24 h incubation) is “more than 95%”. In series [2] (setting [10]), the half-life was 160 h. Also, in [2] (rat plasma), the share remaining at 24 h, 10 mg/mL came out at 99 ± 9% and the amount remaining at 120 h, 10 mg/mL was 66%. Moreover, the “Intact (%)” value in series [3] is recorded as “more than 95%”. Moreover, the amount remaining at 24 h, 10 mg/mL in [3] (human) amounted to 99 ± 10%. Further, in the series with naïve rats [8] (setting [11]), the “Dyn A-(2–13)-induced tactile hypersensitivity (von Frey filament test)” value was “blocked” and the “Dyn A-(2–13)-induced thermal hypersensitivity (Infra-Red test)” value was “blocked”. The “time of maximal paw withdrawal threshold and latency after injection” value in the series on naïve rats [8] (i.th., 3 nmol/5 μL) amounted to 40 min. Further, the “nerve injury-related tactile hypersensitivity” value with SNL rats [9] is “modulated”.

Regarding `CC[C@H](C)[C@H](NC(=O)[C@H](CCCNC(=N)N)NC(=O)[C@H](CC(C)C)NC(=O)[C@H](N)Cc1ccccc1)C(=O)N[C@@H](CCCNC(=N)N)C(=O)N1CCC[C@H]1C(=O)N[C@@H](CCCCN)C(=O)O` [compound 17, H-D-Phe-Leu-Arg-Ile-Arg-Pro-Lys-OH], at BK receptors [1], the “log[IC50], BK receptors, [3H]BK” value is −6.60 ± 0.14 and the IC50 stood at 250 nM. The half-life in series [2] (24 h study) is 19 h. In series [2] (rat plasma), this molecule returned an amount remaining at 24 h, 10 mg/mL of 44 ± 12%.

With `CC[C@H](C)[C@H](NC(=O)[C@H](CCCNC(=N)N)NC(=O)[C@H](CC(C)C)NC(=O)[C@H](Cc1ccccc1)NC)C(=O)N[C@@H](CCCNC(=N)N)C(=O)N1CCC[C@H]1C(=O)N[C@@H](CCCCN)C(=O)O` [compound 20, H-NMePhe-Leu-Arg-Ile-Arg-Pro-Lys-OH], on BK receptors [1], the “log[IC50], BK receptors, [3H]BK” value was −6.06 ± 0.14 and the IC50 is 870 nM. In [2] (24 h study), this molecule had a half-life of 15 h. The fraction remaining at 24 h, 10 mg/mL in series [2] (rat plasma) turned out to be 31 ± 11%.

For the molecule `CC[C@H](C)[C@H](NC(=O)[C@H](CCCNC(=N)N)NC(=O)[C@H](CC(C)C)N(C)C(=O)[C@@H](N)Cc1ccccc1)C(=O)N[C@@H](CCCNC(=N)N)C(=O)N1CCC[C@H]1C(=O)N[C@@H](CCCCN)C(=O)O` [compound 21, H-Phe-NMeLeu-Arg-Ile-Arg-Pro-Lys-OH], the results for the half-life in series [2] (24 h study) and in [2] (setting [10]) were above 4000 h and 65 h, respectively. The figures for the share remaining at 24 h, 10 mg/mL in [2] (rat plasma) and in [3] (human) were 100 ± 16% and 96 ± 5%, respectively. The amount remaining at 120 h, 10 mg/mL in series [2] (rat plasma) was 31%. In [3], the “Intact (%)” value is “more than 95%”.

With Dyn A-(2–13) [reference compound], in the series with naïve rats [8] (i.th. injection 3 nmol, alone), the “paw withdrawal latency (Infra-Red test)” value is recorded as “reduced” and the “paw withdrawal threshold (von Frey filament test)” value is given as “reduced”.
